Measurements published in ChEMBL document CHEMBL1151332, “A new prenylated flavonol from the roots of Sophora flavescens” (J Nat Prod, 1998).
Values after ≈ are worked out from the molar mass of the structure shown. Active and inactive are the calls of the source. No cut-off for these calls is given here.

Columns and labels:
Human alphaherpesvirus 1 = test: Antiviral activity against HSV1 in african green monkey Vero cells assessed as virus-induced cytopathic effect after 3 days by MTT assay; type: functional, organism-based; conditions: Human alphaherpesvirus 1, Vero, 72 h
Method in brief: (§1)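 Vero cells seeded at 3 × 10³/well and grown 3-4 days to a confluent monolayer, washed, then infected with virus diluted in DME plus 2% FBS at a dose equal to 50% cell culture inhibitory dose (CCID50) for 60 min at 37 °C. Inoculum removed; medium with graded sample concentrations (below 300 µg/mL) added in duplicate; 3 days at 37 °C, 5% CO2. MTT read-out; EC50 = concentration inhibiting virus-induced CPE by 50%.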

Human alphaherpesvirus 2 = test: Antiviral activity against HSV2 in african green monkey Vero cells assessed as virus-induced cytopathic effect after 3 days by MTT assay; type: functional, organism-based; conditions: for EC50: Human alphaherpesvirus 2, Vero, 72 h; method in brief: as §1

Structure (SMILES)	EC50 (Human alphaherpesvirus 1)	Activity (Human alphaherpesvirus 2)	EC50 (Human alphaherpesvirus 2)
C=C(C)[C@H](CC=C(C)C)Cc1c(O)cc(OC)c(C(=O)/C=C/c2ccc(O)cc2O)c1O [KURAIDIN]	> 300 µg/mL	inactive	
C=C(C)[C@H](CCC(C)(C)O)Cc1c(O)cc(OC)c2c1O[C@H](c1ccc(O)cc1O)CC2=O [KURARINOL]	60 µg/mL (≈ 131 µM)		44 µg/mL (≈ 96.4 µM)
C=C(C)[C@H](CCC(C)(C)O)Cc1c(O)cc(OC)c2c1O[C@H](c1ccc(O)cc1O)[C@@H](O)C2=O [KUSHENOL H]	> 300 µg/mL		162 µg/mL (≈ 343 µM)
C=C(C)[C@H](CCC(C)(C)O)Cc1c(O)cc(OC)c2c1O[C@H](c1ccc(O)cc1O)[C@H](O)C2=O [KUSHENOL K]	> 300 µg/mL		147 µg/mL (≈ 311 µM)
COc1cc(O)c(CC=C(C)C)c2oc(-c3ccc(O)cc3)c(O)c(=O)c12 [SOPHOFLAVESCENOL]	> 300 µg/mL	inactive	
OC[C@H]1O[C@@H](Oc2ccc3c(c2)OC[C@H]2c4cc5c(cc4O[C@@H]32)OCO5)[C@H](O)[C@@H](O)[C@@H]1O [TRIFOLIRHIZIN]	> 300 µg/mL	inactive	
